A selection: hits, their analogues and other compounds. The true share with any hit is near 0.94%.
UCH37 DUB inh: inhibitors of human UCH37 deubiquitinase, primary screen, biochemical, Ub-AMC cleavage, fluorescence | Ubiquitin carboxyl-terminal hydrolase isozyme L5 (Homo sapiens), Q9Y5K5 | purified proteasome/UCH37 | inhibition, % (test concentration not listed) | hit rate 0.33% among 330,000;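 active = mean inhibition over replicate wells above about 20%, limit read from the data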
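system = Proteasome-associated human UCH37 deubiquitinase | amount = 0.15 nM proteasome as dispensed | medium = pH 7.4 Tris-HCl (50 mM) with ovalbumin, ATP-MgCl2, DTT | incubation = 30 min preincubation with enzyme, 25 min cleavage at room temperature | detection = AMC fluorescence 355/460 nm | read-out basis = percent inhibition | controls = no-proteasome and no-compound wells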
aDG glyco up: activators of alpha-DG glycosylation, primary screen, uHTS, Pro5-aDG cells, AlphaScreen; alpha-DG glycosylation AlphaScreen (IIH6); 0% Pro5, 100% B10-LARGE cell signal; activation, % at 10 µM; hit rate 0.22% among 360,000; AID 624168, 2012;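 active = activation of at least 8% versus controls, or a plate z-score of at least 8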;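 note: Pro5 are CHO cells carrying HIG-tagged alpha-DG that lacks glycosylation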
Fh CTSL1 inh: Fasciola hepatica cathepsin L1 inhibitors, primary screen, counter-screen for PFM18AAP inhibitor project, biochemical, QFRET, fluorogenic peptide substrate; recombinant F. hepatica cathepsin L1, Z-Leu-Arg-MCA fluorescence; inhibition, % at 5.96 µM; hit rate 0.49% among 300,000; AID 1906, 2009;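 active = inhibition above the mean of all tested compounds plus 3 SD, set per screening campaign, cut at about 17% in these data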
PKA-R1A act: activators of PKA-R1A holoenzyme, primary screen, biochemical, fluorescence polarization, Cy5-IP20, bovine R1A, mouse PKAc; cAMP-dependent protein kinase type I-alpha regulatory subunit (Bos taurus) + …; PKA-R1A dissociation; scaled: DMSO 0%, 113 µM cGMP 100%; activation, % at 11.4 µM; hit rate 0.083% among 340,000; AID 504707, 2011;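 active = percent activation above the mean of all tested compounds plus 3 SD, cut at about 19% in these data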;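 note: higher means more PKAc released from R1A so a rise in polarization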
PKA-R2B activ: activators of PKA-R2B holoenzyme, primary screen, biochemical, fluorescence polarization, Cy5-IP20, human. cAMP-dependent protein kinase catalytic subunit beta (Homo sapiens) + cAMP-dependent …. PKA-R2B holoenzyme dissociation; R2B truncated from residue 108, S112A mutant; 0% DMSO only, 100% 113 µM cGMP. activation, % at 11.4 µM. hit rate 0.079% among 340,000;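 active = activation above a cutoff set at the mean over all compounds plus 3 SD, cut at about 18% in these data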;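 note: higher means more holoenzyme dissociation and a rise in polarization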
Target sequence (P31323 whole entry, looked up, other chains not shown, the tested form may be a part): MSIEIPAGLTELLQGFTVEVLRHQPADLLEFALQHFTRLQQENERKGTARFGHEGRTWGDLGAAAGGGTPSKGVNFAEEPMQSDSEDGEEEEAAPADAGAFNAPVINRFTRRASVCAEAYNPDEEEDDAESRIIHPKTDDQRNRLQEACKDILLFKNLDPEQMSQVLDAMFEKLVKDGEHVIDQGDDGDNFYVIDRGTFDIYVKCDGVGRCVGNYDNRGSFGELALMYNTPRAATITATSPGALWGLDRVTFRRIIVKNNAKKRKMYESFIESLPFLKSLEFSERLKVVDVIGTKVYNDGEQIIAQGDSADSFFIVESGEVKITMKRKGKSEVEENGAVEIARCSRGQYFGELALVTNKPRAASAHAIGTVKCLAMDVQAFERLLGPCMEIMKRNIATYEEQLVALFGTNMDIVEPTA
R1A FP artifact: FP signal interference without PKA proteins, confirmation, artefact control for PKA-R1A activator project, biochemical, fluorescence polarization, triplicate | Cy5-IP20 peptide alone, fluorescence polarization artifact counterscreen | AID 504799, 2011 | activation, % at 11.4 µM | hit rate 7% among 280 | shares compounds with PKA-R1A act;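 active = mean activation over triplicate runs exceeds the adjusted cutoff derived for the parent primary screen, cut at about 19% in these data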;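 note: no PKA protein present so any polarization rise reflects compound interference; higher means stronger polarization artifact and likely false positive in parent screen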
PKA-R1A confirm: activators of PKA-R1A holoenzyme, confirmation, biochemical, fluorescence polarization, Cy5-IP20, triplicate; shares compounds with PKA-R1A act; PKA-R1A holoenzyme dissociation; activation, % at 11.4 µM; hit rate 9% among 280; AID 504800, 2011;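 active = mean activation over replicate wells exceeds the adjusted hit threshold taken from the earlier primary screen, cut at about 20% in these data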
UCH37 confirm: retest of human UCH37 deubiquitinase inhibitors, confirmation, biochemical, Ub-AMC cleavage rate, fluorescence. AID 624100, 2012. Proteasome-bound UCH37. inhibition, % at 20 µM. shares compounds with UCH37 DUB inh. hit rate 27% among 480;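 active = average inhibition over replicates above about 50%, so the earlier screening hit is confirmed, limit read from the data; inactive = the rest, counted as false positives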;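 note: based on cleavage rate fitted by regression over a 30 min kinetic read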
Each line names hits and unclear results; the compound was inactive in the other large screens (follow-up assays come after a bar, where shown).

Cc1ccc(S(=O)(=O)N(C)N=Cc2ccc(N(C)C)cc2)cc1	none (no result: aDG glyco up, Fh CTSL1 inh, PKA-R1A act, PKA-R2B activ)
CCCOc1ccc(Cc2nn3c(=O)c(=Cc4ccco4)sc3nc2=O)cc1	none (no result: aDG glyco up, Fh CTSL1 inh, PKA-R1A act, PKA-R2B activ)
CC(=O)c1ccc(N2CCC(C)CC2)c(F)c1	PKA-R1A act 20 | R1A FP artifact inactive | PKA-R1A confirm inactive
CC(=NOC(=O)C1CC12CCC2)c1ccc(Br)cc1 (centres undefined)	none (no result: aDG glyco up, Fh CTSL1 inh, PKA-R1A act, PKA-R2B activ)
CC(=NNC(=O)c1ccc(C)s1)c1cccc(NC(=O)COc2ccc(Cl)cc2Cl)c1	none (no result: aDG glyco up, Fh CTSL1 inh, PKA-R1A act, PKA-R2B activ)
C[C@H]1COC2=C1C(=O)C(=O)c1c2ccc2c1CCCC2(C)C	UCH37 DUB inh 41 | UCH37 confirm 75
CCC(C)OC(=O)C1=C(C)NC2=C(C(=O)C(C(=O)OC)C(C)C2)C1c1ccc(N(C)C)cc1 (centres undefined)	none
Cc1nc2c(cc1C(=O)NN=Cc1ccc([N+](=O)[O-])cc1)c(=O)n(C)c(=O)n2C	none (no result: aDG glyco up, Fh CTSL1 inh, PKA-R1A act, PKA-R2B activ)
COc1ccc(-c2cc(C(=O)Nc3cc(OC)c(OC)c(OC)c3)no2)cc1OC	none
COC(=O)c1c(NC(=S)Nc2ccccc2Cl)sc(C)c1C	PKA-R1A act 21 | R1A FP artifact inactive | PKA-R1A confirm inactive
O=C1S/C(=C\c2ccc(O)c([N+](=O)[O-])c2)C(=O)N1Cc1cccc([N+](=O)[O-])c1	none (no result: UCH37 DUB inh, PKA-R1A act, PKA-R2B activ)
CC(NC(=O)NCCCn1ccnc1)(C(F)(F)F)C(F)(F)F	PKA-R1A act 21 | R1A FP artifact inactive | PKA-R1A confirm inactive
Cc1ccccc1NC1=C/C(=N\S(=O)(=O)c2cccs2)c2ccccc2C1=O	UCH37 DUB inh 78, Fh CTSL1 inh 94 | UCH37 confirm inactive
O=C(CSC(=S)N1CCCCC1)c1ccccc1	UCH37 DUB inh 39, PKA-R1A act 20 | R1A FP artifact inactive | PKA-R1A confirm inactive | UCH37 confirm inactive
COCCCn1c(SCC(=O)NC2CCCC2)nnc1-c1ccco1	PKA-R1A act 26 | R1A FP artifact inactive | PKA-R1A confirm inactive
Nc1nnnn1/N=C/c1ccccn1	PKA-R1A act 21 (no result: UCH37 DUB inh) | R1A FP artifact inactive | PKA-R1A confirm inactive
Cc1ccc2cc3c(N)c(C(=O)N4CCOCC4)sc3nc2c1	PKA-R1A act 19 | R1A FP artifact inactive | PKA-R1A confirm inactive
O=C1C(Nc2ccccc2)=CC(=NS(=O)(=O)c2cccs2)c2ccccc21	UCH37 DUB inh 78 (no result: aDG glyco up, Fh CTSL1 inh, PKA-R1A act, PKA-R2B activ) | UCH37 confirm inactive
CN(C)CC/C=C1/c2ccccc2COc2ccccc21	none (no result: UCH37 DUB inh, aDG glyco up, PKA-R1A act, PKA-R2B activ)
CN(Cc1ccccc1)C(=O)C1CCN(S(=O)(=O)c2ccc(-n3cnnn3)cc2)CC1	PKA-R1A act 21 | R1A FP artifact inactive | PKA-R1A confirm inactive
COc1ccc(C)cc1NC(=O)CC(C)=NNC(=O)Cc1cccc2ccccc12	none (no result: aDG glyco up, Fh CTSL1 inh, PKA-R1A act, PKA-R2B activ)
O=C(COC(=O)C1CC1)Nc1ncc(C(F)(F)F)cc1Cl	none
O=C(CN1C(=O)c2cccnc2C1=O)c1ccccc1	PKA-R1A act 20 | R1A FP artifact inactive | PKA-R1A confirm inactive
CN(C)c1ccc(C=NN2C(=O)c3ccccc3C2=O)cc1	none (no result: aDG glyco up, Fh CTSL1 inh, PKA-R1A act, PKA-R2B activ)
CCOC(=O)COc1ccc2c(c1)C(=O)CC(C)(C)O2	PKA-R1A act 19 | R1A FP artifact inactive | PKA-R1A confirm inactive

Screening data as filed in PubChem.
